UBC13 polyUb: UBC13 polyubiquitin chain formation inhibitors, primary screen, biochemical, TR-FRET, uHTS; hit rate 0.47% among 330,000; Ubiquitin-conjugating enzyme E2 N (Homo sapiens), P61088; AID 485273, 2010; inhibition, % at 20 µM; in the data active = inhibition above about 45%, passing the limit was not always enough
Target sequence (P61088 whole entry, looked up): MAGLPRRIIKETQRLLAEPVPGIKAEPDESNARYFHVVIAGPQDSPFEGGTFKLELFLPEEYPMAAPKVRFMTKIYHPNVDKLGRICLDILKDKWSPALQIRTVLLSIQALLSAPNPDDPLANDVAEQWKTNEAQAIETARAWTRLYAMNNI
SENP6 inh: SENP6 protease inhibitors, primary screen, biochemical, luminescence, uHTS; hit rate 1.8% among 330,000; inhibition, % at 10 µM; Sentrin-specific protease 6 (Homo sapiens), Q9GZR1; Recombinant SENP6 catalytic domain, aminoluciferin luminescence;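 active = inhibition above about 50% at the single tested dose, limit read from the data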
SENP8 block-1: human SENP8 protease inhibitors, primary screen, biochemical, fluorescence, Nedd8 protein substrate, uHTS; Sentrin-specific protease 8 (Homo sapiens), Q96LD8; recombinant SENP8; inhibition, % at 20 µM; hit rate 0.64% among 360,000; AID 602440, 2012; in the data active = inhibition mostly above about 40%, no sharp cut-off; inactive = mostly below about 27%
Target sequence (Q96LD8 whole entry, looked up): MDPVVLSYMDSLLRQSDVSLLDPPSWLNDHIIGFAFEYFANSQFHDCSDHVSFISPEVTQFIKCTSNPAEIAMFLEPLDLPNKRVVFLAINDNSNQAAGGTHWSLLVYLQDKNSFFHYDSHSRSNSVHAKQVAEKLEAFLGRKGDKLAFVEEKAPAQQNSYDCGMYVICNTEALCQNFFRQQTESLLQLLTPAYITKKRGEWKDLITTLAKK
Apaf1 inhib: inhibitors of human Apaf-1 apoptosome, primary screen, biochemical, DEVD-Rh110 fluorescence, uHTS. Apoptotic protease-activating factor 1 (Homo sapiens), O14727. reconstituted apoptosome caspase-3 activity. inhibition, % at 20 µM. hit rate 0.71% among 330,000; active = inhibition of at least 40% at 20 µM
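System – cell-free apoptosome with Apaf-1, procaspase-3 and caspase-9 · Buffer or medium – pH 7.5 Hepes buffer with CHAPS, BSA, DTT · Also added – cytochrome c with DEVD-Rh110 · Times – 30 min compound preincubation, 50 min activation, room temperature · Technique – Rh110 fluorescence intensity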
SENP8 block-2: SENP8 protease inhibitors, primary screen, biochemical, luminescence | Sentrin-specific protease 8 (Homo sapiens), Q96LD8 | purified SENP8, Z-RLRGG-aminoluciferin cleavage | inhibition, % at 10 µM | hit rate 1.2% among 330,000 | AID 2540, 2010; in the data active = inhibition above about 50%
SENP7 inh: SENP7 protease inhibitors, primary screen, biochemical, luminescence, uHTS. recombinant SENP7, Z-RLRGG-aminoluciferin luminescence, 40 min. inhibition, % at 5 µM. hit rate 1.5% among 330,000. AID 434973, 2010;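 active = inhibition above about 50% at the single test dose, limit read from the data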
Target sequence (Q9BQF6 706-1050 limits assumed): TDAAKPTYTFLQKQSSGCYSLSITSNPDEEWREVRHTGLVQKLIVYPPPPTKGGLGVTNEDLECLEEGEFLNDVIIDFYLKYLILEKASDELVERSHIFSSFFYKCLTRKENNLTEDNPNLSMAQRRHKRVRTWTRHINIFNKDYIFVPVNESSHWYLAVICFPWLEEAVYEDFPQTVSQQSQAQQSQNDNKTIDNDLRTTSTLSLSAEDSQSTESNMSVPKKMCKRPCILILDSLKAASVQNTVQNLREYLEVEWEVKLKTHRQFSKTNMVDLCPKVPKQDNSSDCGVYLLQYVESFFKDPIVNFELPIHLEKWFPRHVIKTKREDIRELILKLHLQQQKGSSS
SENP8 conf: SENP8 protease inhibitors, retest, confirmation, biochemical, luminescence, single concentration; inhibition, % at 12.5 µM; hit rate 40% among 6,200; shares compounds with SENP7 inh; Recombinant SENP8, Z-RLRGG-aminoluciferin luminescence, 60 min; AID 488912, 2010;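 active = mean inhibition across replicates above about 50%, limit read from the data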
SENP6 conf: SENP6 protease inhibitors, confirmation, biochemical, luminescence, single concentration; recombinant SENP6, Z-RLRGG-aminoluciferin luminescence; hit rate 58% among 6,200; AID 488915, 2010; inhibition, % at 12.5 µM; shares compounds with SENP7 inh
SENP7 confirm: SENP7 protease inhibitors, retest, confirmation, biochemical, luminescence, single concentration; shares compounds with SENP7 inh; hit rate 69% among 6,200; inhibition, % at 12.5 µM; recombinant SENP7, Z-RLRGG-aminoluciferin luminescence, 40 min
Casp3 SENP sel: caspase-3 protease inhibitors, confirmation, selectivity assay for SENP inhibitor project, biochemical, single concentration | AID 488918, 2010 | shares compounds with SENP7 inh | inhibition, % at 12.5 µM | hit rate 60% among 6,200 | purified caspase-3, Z-DEVD-aminoluciferin luminescence, 60 min;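 active = mean inhibition above about 50%, limit read from the data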
SENP luc ctr: counter-screen for SENP inhibitors: luminescence interference; shares compounds with SENP7 inh; inhibition, % at 12.5 µM; hit rate 39% among 6,200; Pre-incubated SENP8/Z-RLRGG-aminoluciferin, luciferase luminescence interference;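 active = mean inhibition above about 50% when retested at one dose, limit read from the data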
Apaf-1 inh conf: Apaf-1 inhibitors, single-dose retest, confirmation, biochemical, fluorescence, DEVD-Rh110, 20 µM; shares compounds with Apaf1 inhib; reconstituted apoptosome, caspase-3 DEVD-Rh110 fluorescence; inhibition, % at 20 µM; hit rate 25% among 1,800; AID 504614, 2011;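 active = mean inhibition of at least 40% at 20 µM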
Rh110 quench: Rh110 fluorescence interference by putative Apaf-1 inhibitors, confirmation, artefact control for Apaf-1 inhibitor project, biochemical, 20 µM; shares compounds with Apaf1 inhib; quenched caspase reaction; activation (fluorescence interference), % at 20 µM; 1,800 tested, under 10 active; AID 504615, 2011;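 active = signal rise of 40% or more at 20 µM, treated as a fluorescence artifact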
Fluor interf inh: fluorescence interference of Apaf-1 inhibitor hits, dose response, artefact control for Apaf-1 inhibitor project; shares compounds with Apaf1 inhib; AID 588538, 2011; IC50, µM; fluorescence interference counterscreen, Apaf-1 assay format; 460 tested, under 10 active; call rule not given here
Numbers stand for hits; – = inactive; ? = inconclusive; · = no result shown. An excerpt weighted towards active compounds, which were near 3% of everything screened.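 The calls were made as follows, unless noted: active = mean inhibition above about 50% in the one-dose retest (limit read from the data); inactive = the rest.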

SMILES	UBC13 polyUb	SENP6 inh	SENP8 block-1	Apaf1 inhib	SENP8 block-2	SENP7 inh	SENP8 conf	SENP6 conf	SENP7 confirm	Casp3 SENP sel	SENP luc ctr	Apaf-1 inh conf	Rh110 quench	Fluor interf inh
CC(C)N(C(=O)Nc1ccc2nsnc2c1)C(C)C	–	98.1	·	97.5	97.2	95.3	82.6	89.0	74.6	–	–	95.6	–	–
COc1ccc(C(C(=O)NCc2ccccc2)n2c(=O)c(-c3cc4ccccc4[nH]3)nc3ccccc32)cc1 (centres undefined)	·	·	–	·	·	·	·	·	·	·	·	·	·	·
Cc1ccc(NC2=C(N3CCOCC3)C(=O)c3ccccc3C2=O)cc1	–	79.6	70.8	59.0	68.4	–	71.8	82.6	72.4	87.7	–	81.1	–	–
CC(=O)Nc1ccc(S(=O)(=O)NC2=C(N3CCN(c4ccc(F)cc4)CC3)C(=O)c3ccccc3C2=O)cc1	–	62.6	78.3	63.9	–	–	–	56.2	–	53.0	–	63.6	–	–
COc1cc2c(cc1OC)-c1cc3ccc4c(c3c[n+]1CC2)OCO4	–	50.1	–	73.4	–	–	–	–	–	–	–	–	–	·
CC1(C(=O)NS(=O)(=O)c2ccc(Br)cc2)CCN1C(=O)C1(c2ccccc2)CC1 (centres undefined)	·	·	–	·	·	·	·	·	·	·	·	·	·	·
OCCCCNc1cccc2ccccc12	–	62.8	–	80.9	–	–	–	–	–	–	–	–	–	·
CC(=O)NC1=C(N(C)C2CCS(=O)(=O)C2)C(=O)c2ccccc2C1=O (centres undefined)	–	67	66	54	–	–	–	74	–	–	–	67	–	–
CC(C)(C)N1C(=O)Cc2c1nc(N)c1c(N)nc(N3CCCCC3CO)c(C#N)c21 (centres undefined)	–	93.1	–	98.7	96.5	94.2	–	–	–	–	–	–	–	·
Cc1cccc(N2CCN(C3C(=O)Nc4ccccc4-n4nnnc43)CC2)c1C (centres undefined)	·	·	–	·	·	·	·	·	·	·	·	·	·	·
CNc1nc(NCc2ccc(N(C)C)cc2)c2sccc2n1	·	·	–	·	·	·	·	·	·	·	·	·	·	·
CN(C)c1ccc(CNC(=O)C2Cc3c(-c4ccccc4Oc4ccccc4)ccnc3O2)cc1 (centres undefined)	·	·	–	·	·	·	·	·	·	·	·	·	·	·
CC(=O)N(/N=C1\Sc2ccccc2C1=O)c1cccc(C)c1	–	92	–	86	94	93	–	84	58	–	–	85	–	–
O=C(Nc1ccc2oc(-c3ccccc3F)nc2c1)c1ccccc1F	–	–	–	–	–	–	·	·	·	·	·	·	·	·
Nc1ccc2nn(-c3cccc4ccccc34)nc2c1	–	78.5	–	96.1	84.7	77.2	–	–	–	–	–	75.3	–	–
N#C/C(=C\c1ccc(N2CCOCC2)o1)C(=O)Nc1ccc(O)cc1	–	–	–	–	–	–	·	·	·	·	·	·	·	·
COc1ccc(Nc2ccc3c(c2)=NC2(CCCCC2)[N+]=3[O-])cc1	–	82.3	81.0	79.7	–	–	–	64.2	–	–	–	70.0	–	–
CCc1ncc(C(O)c2ccc(Cl)cc2)n1Cc1ccccc1 (centres undefined)	·	·	–	·	·	·	·	·	·	·	·	·	·	·
O=Cc1cccc(Oc2ncccn2)c1	–	–	–	–	–	–	·	·	·	·	·	·	·	·
COc1ccc(CCn2c(N)c(C(=O)NCc3ccco3)c3nc4ccccc4nc32)cc1OC	–	70.4	–	62.8	–	–	–	–	–	–	–	–	–	·
CCOC(=O)c1cc(-c2ccccc2)sc1NC(=O)c1ccc(OC)c(OC)c1	?	–	–	–	–	–	·	·	·	·	·	·	·	·
C=CCN(CC=C)C(=S)Nc1ccc2nsnc2c1	–	74.9	–	96.0	–	–	–	–	–	–	–	–	–	·
CCOC(=O)C1=C(COC(=O)c2ccc([N+](=O)[O-])s2)NC(=O)NC1C (centres undefined)	–	74.7	–	45.7	75.6	–	81.6	87.3	52.3	–	–	–	–	·
S=C(Nc1ccc2nsnc2c1)N1CCCCCC1	–	92.8	–	92.6	89.4	53.0	–	–	–	–	57.9	–	–	·
CC(Nc1cccc2ccccc12)C(=O)N/N=C/c1ccccn1 (centres undefined)	–	81	–	95	85	–	–	–	–	–	–	–	–	·
SMILES	UBC13 polyUb	SENP6 inh	SENP8 block-1	Apaf1 inhib	SENP8 block-2	SENP7 inh	SENP8 conf	SENP6 conf	SENP7 confirm	Casp3 SENP sel	SENP luc ctr	Apaf-1 inh conf	Rh110 quench	Fluor interf inh
CC(=O)N1CCc2cc(NC(=O)C3(C)CCN3CCc3ccccc3)ccc21 (centres undefined)	·	·	–	·	·	·	·	·	·	·	·	·	·	·
CN(C(=O)c1cc2c(cc1Br)OCO2)c1cccc2ccccc12	·	·	–	·	·	·	·	·	·	·	·	·	·	·
Cc1ccccc1-c1cc2c(nn1)-c1ccccc1C2=O	–	99.7	105.3	97.1	96.4	98.5	82.7	98.8	101.5	97.7	56.4	60.7	–	–
Oc1c(Cl)cccc1C=Nc1cc(C(F)(F)F)ccc1N1CCCC1	–	–	–	–	–	–	·	·	·	·	·	·	·	·
O=C(ONC(=O)C1CCCCC1C(=O)NOC(=O)c1ccccc1)c1ccccc1 (centres undefined)	·	·	–	·	·	·	·	·	·	·	·	·	·	·
Cc1nnc(N/N=C/c2ccccc2C(F)(F)F)n1N	–	–	–	–	–	–	·	·	·	·	·	·	·	·
COc1ccccc1S(=O)(=O)N[C@@H]1CC[C@@H](CCn2cc(C3CC3)nn2)O[C@@H]1CO	·	·	–	·	·	·	·	·	·	·	·	·	·	·

From PubChem BioAssay
